Assay results of several laboratories.
Compare with care: the assays were run in different laboratories.
ADRA1D: Alpha-1D adrenergic receptor (ADRA1D, Homo sapiens, UniProt P25100)
PTGS2: Prostaglandin G/H synthase 2 (PTGS2, Homo sapiens, UniProt P35354)
Dipeptidyl peptidase 2: Dipeptidyl peptidase 2 (Homo sapiens, UniProt Q9UHL4)
CASP7: Caspase-7 (CASP7, Homo sapiens, UniProt P55210)

CC(C)Cn1cnc2c(N)nc3ccccc3c21
inhibition (ADRA1D; ligand displacement; radioligand; 10 µM): 76%

Oc1ccc(-c2ncccc2-c2nc3ccccc3s2)cc1
inhibition (PTGS2; enzyme activity; inhibitor; absorbance; 10 µM): 8%

Cn1cc(-c2cccc(N3CCc4c(sc5c4CC(C)(C)C5)C3=O)c2CO)cc(Nc2ccncn2)c1=O
inhibition (Dual specificity tyrosine-phosphorylation-regulated kinase 3 (DYRK3, Homo sapiens, UniProt O43781); enzyme activity; inhibitor; 1 µM): 6%

N=C(N)c1ccc2cc(OC(=O)c3ccc(N=C(N)N)cc3)ccc2c1
inhibition (Dipeptidyl peptidase 2; enzyme activity; inhibitor; 10 µM): 29%

CCN(CC)CCCC[C@H](NC(=O)[C@H](CC(C)C)NC(=O)[C@H](C)NC(=O)[C@H](Cc1ccccc1)NC(=O)c1ccc(C(C)(C)C)cc1)C(=O)N[C@@H](CO)C(=O)OC
inhibition (Neuropeptide Y receptor type 2 (NPY2R, Homo sapiens, UniProt P49146); ligand displacement; radioligand; 10 µM): 10%

CS(=O)(=O)c1ccc(-c2ncc(Cl)cc2-c2nc3ccccc3s2)cc1
inhibition (PTGS2; enzyme activity; inhibitor; absorbance; 10 µM): 98%

CC(=O)N[C@@H](CC(=O)O)C(=O)N[C@@H](CC(N)=O)C(=O)N[C@@H](CC(C)C)C(=O)N[C@H](C=O)CC(=O)O
inhibition (CASP7; enzyme activity; inhibitor; 0.5 µM): 89%

Cn1cc(-c2cc(F)cc(N3CCn4c(cc5c4CCCC5)C3=O)c2CO)cc(Nc2ccc(N3CCN(C4COC4)CC3)cn2)c1=O
inhibition (Protein kinase C zeta type (PRKCZ, Homo sapiens, UniProt Q05513); enzyme activity; inhibitor; 0.1 µM): -2%

C#Cc1n[nH]c2c(-c3cn(C(C)c4ccccn4)c(=O)[nH]c3=O)cc(F)cc12 (centres unmarked)
inhibition (Ribosomal protein S6 kinase beta-1 (RPS6KB1, Homo sapiens, UniProt P23443); enzyme activity; inhibitor; 1 µM): -2.1%

CN(C)Cc1ccc(-c2nc3ccccc3s2)c(-c2cccc(O)c2)c1
inhibition (PTGS2; enzyme activity; inhibitor; absorbance; 10 µM): 1%

CC(C)C[C@H](NC(=O)[C@H](Cc1ccccc1)NC(=O)c1cnccn1)B(O)O
inhibition (Dipeptidyl peptidase 2; enzyme activity; inhibitor; 33 µM): 78.7%

Cc1ccc(-c2nc3ccccc3s2)c(-c2ccc(O)cc2)c1
inhibition (PTGS2; enzyme activity; inhibitor; absorbance; 10 µM): 35.4%

CC(C)N1CCC[C@H]1CNC(=O)c1cn(C2CCCC2)c(=O)c2c1c1ccccc1n2C
inhibition (ADRA1D; ligand displacement; radioligand; 10 µM): 9%

O=C(Nc1cccnn1)N1CCN([C@@H]2CCOc3cc(C(F)(F)F)ccc32)CC1
inhibition (Melanocyte-stimulating hormone receptor (Mc1r, Mus musculus, UniProt Q01727); cell-free assay; 20 µM): 0%

N#Cc1ccc(NCCNCC(=O)N2N=CCC2C#N)nc1 (centres unmarked)
inhibition (Dipeptidyl peptidase 2; enzyme activity; inhibitor; 100 µM): 77%

Nc1ccc(-c2ccccc2)c(-c2nc3ccccc3s2)c1
inhibition (PTGS2; enzyme activity; inhibitor; absorbance; 10 µM): 12.4%

CN(C)C(=O)COC(=O)Cc1ccc(OC(=O)c2ccc(NC(=N)N)cc2)cc1
inhibition (Dipeptidyl peptidase 2; enzyme activity; inhibitor; 10 µM): 20%

COc1cc(Nc2ncc(F)c(Nc3ccc4c(n3)NC(=O)C(C)(C)O4)n2)cc(OC)c1OC
inhibition (Serine/threonine-protein kinase pim-3 (PIM3, Homo sapiens, UniProt Q86V86); binding; competition with immobilised ligand; 10 µM): 38%

CCOC(=O)c1ccc(OC(=O)CCCCCNC(=N)N)cc1
inhibition (CASP7; enzyme activity; inhibitor; 10 µM): 1%

NS(=O)(=O)c1ccc(-c2ncc(Cl)cc2-c2nc3ccccc3s2)cc1
inhibition (PTGS2; enzyme activity; inhibitor; absorbance; 10 µM): 100%
